Test results reported in ChEMBL document CHEMBL1138808, “Synthesis and anticancer activity of simplified indenoisoquinoline topoisomerase I inhibitors lacking substituents on the aromatic rings” (2004).
Activity calls are given as the source filed them. No cut-off for these calls is given here.

Key:
[1] = Growth inhibitory activity against human CNSSF-539 cell line; assay type: functional
Summary of the method: (§1)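 Growth inhibition in human cancer cell culture. GI50 is the concentration giving 50% growth inhibition. Compounds were tested at concentrations up to […].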

[2] = system: Panel (Carcinoma cell lines); assay: Mean graph mid point for growth inhibition of human cancer cell lines; assay type: functional; set-up: unit not given here
Summary of the method: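 Mean graph midpoint of growth inhibition, taken across all human cancer cell lines successfully tested. Compounds were tested at concentrations up to […], and GI50 is the concentration giving 50% growth inhibition.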

[3] = target: T1, DNA topoisomerase 1 (Homo sapiens) (UniProt P11387); assay: Induction of topoisomerase I mediated DNA cleavage; weak activity
T1 sequence (whole entry): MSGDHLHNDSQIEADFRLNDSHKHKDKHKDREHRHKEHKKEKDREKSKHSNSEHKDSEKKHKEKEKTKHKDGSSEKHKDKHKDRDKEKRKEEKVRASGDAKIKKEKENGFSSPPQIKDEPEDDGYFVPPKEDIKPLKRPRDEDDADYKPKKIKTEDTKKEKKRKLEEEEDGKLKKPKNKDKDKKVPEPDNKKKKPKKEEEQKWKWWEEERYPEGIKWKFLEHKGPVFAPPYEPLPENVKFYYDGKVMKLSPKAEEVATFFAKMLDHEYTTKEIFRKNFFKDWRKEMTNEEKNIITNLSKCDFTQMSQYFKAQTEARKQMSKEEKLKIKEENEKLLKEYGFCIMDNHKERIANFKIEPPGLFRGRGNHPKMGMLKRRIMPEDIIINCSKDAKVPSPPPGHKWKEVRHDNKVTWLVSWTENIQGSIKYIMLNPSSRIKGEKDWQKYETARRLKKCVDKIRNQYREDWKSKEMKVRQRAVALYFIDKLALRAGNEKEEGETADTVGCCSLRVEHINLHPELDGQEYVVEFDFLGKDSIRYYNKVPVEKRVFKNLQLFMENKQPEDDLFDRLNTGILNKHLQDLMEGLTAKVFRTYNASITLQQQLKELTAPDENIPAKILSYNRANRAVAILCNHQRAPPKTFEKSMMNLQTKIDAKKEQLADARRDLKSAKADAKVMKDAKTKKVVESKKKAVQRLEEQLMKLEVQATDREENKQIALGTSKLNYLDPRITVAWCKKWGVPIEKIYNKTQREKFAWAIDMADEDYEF

HOP-62 = assay: Growth inhibitory activity against human lung HOP-62 cell line; assay type: functional; summary of the method: as §1
SN12C = assay: Growth inhibitory activity against human renal SN12C cell line; assay type: functional; summary of the method: as §1
HCT-116 = assay: Growth inhibitory activity against human colon HCT116 cell line; assay type: functional; summary of the method: as §1
OVCAR-3 = assay: Growth inhibitory activity against human ovarian OVCAR-3 cell line; assay type: functional; summary of the method: as §1
DU-145 = assay: Growth inhibitory activity against human prostate DU-145 cell line; assay type: functional; summary of the method: as §1
UACC-62 = assay: Growth inhibitory activity against human melanoma UACC-62 cell line; assay type: functional; summary of the method: as §1
MDA-MB-435 = assay: Growth inhibitory activity against human breast MDA-MB-435 cell line; assay type: functional; summary of the method: as §1
[4] = target: T1, DNA topoisomerase 1 (Homo sapiens); assay: Induction of topoisomerase I mediated DNA cleavage; Activity similar to parent compound 1
[5] = target: T1, DNA topoisomerase 1 (Homo sapiens); assay: Induction of topoisomerase I mediated DNA cleavage; greater activity than parent compound 1
[6] = target: T1, DNA topoisomerase 1 (Homo sapiens); assay: Induction of topoisomerase I mediated DNA cleavage; Greater activity than parent compound 1

O=C1c2ccccc2-c2c1c1ccccc1c(=O)n2CCNCCO
GI50 [1]: 1650 nM | Mean graph mid point [2]: 1.9 | DNA cleavage [3]: Weak activity | GI50 (HOP-62): 1620 nM | GI50 (SN12C): 950 nM | GI50 (HCT-116): 1120 nM | GI50 (OVCAR-3): 3850 nM | GI50 (DU-145): 1280 nM | GI50 (UACC-62): 1420 nM | GI50 (MDA-MB-435): 2560 nM

CCCn1c2c(c3ccccc3c1=O)C(=O)c1cc3c(cc1-2)OCO3
GI50 [1]: > 100000 nM | Mean graph mid point [2]: 66.1 | DNA cleavage [4]: Activity similar to parent compound 1 | GI50 (HOP-62): > 100000 nM | GI50 (SN12C): > 100000 nM | GI50 (HCT-116): 30200 nM | GI50 (OVCAR-3): 20900 nM | GI50 (DU-145): > 100000 nM | GI50 (UACC-62): > 100000 nM | GI50 (MDA-MB-435): > 100000 nM

COc1cc2c3c(n(C)c(=O)c2cc1OC)-c1cc2c(cc1C3=O)OCO2
GI50 [1]: 41000 nM | Mean graph mid point [2]: 20 | DNA cleavage [4]: Activity similar to parent compound 1 | GI50 (HOP-62): 1300 nM | GI50 (SN12C): 68000 nM | GI50 (HCT-116): 35000 nM | GI50 (DU-145): 37000 nM | GI50 (UACC-62): 4200 nM | GI50 (MDA-MB-435): 96000 nM

Cl.NCCCCn1c2c(c3ccccc3c1=O)C(=O)c1ccccc1-2
GI50 [1]: 100 nM | Mean graph mid point [2]: 0.16 | DNA cleavage [5]: greater activity than compound 1 | GI50 (HOP-62): 80 nM | GI50 (SN12C): 40 nM | GI50 (HCT-116): 100 nM | GI50 (OVCAR-3): 520 nM | GI50 (DU-145): 10 nM | GI50 (UACC-62): 50 nM | GI50 (MDA-MB-435): 840 nM

COc1cc2c(cc1OC)-c1c(c3ccccc3c(=O)n1CCCN)C2=O.Cl
GI50 [1]: 2930 nM | Mean graph mid point [2]: 0.62 | DNA cleavage [4]: Activity similar to parent compound 1

COc1cc2c3c(n(CCCN)c(=O)c2cc1OC)-c1cc2c(cc1C3=O)OCO2.Cl
GI50 [1]: 260 nM | Mean graph mid point [2]: 0.16 | DNA cleavage [5]: greater activity than compound 1

Cl.Cl.O=C1c2ccccc2-c2c1c1ccccc1c(=O)n2CCCNCCCn1ccnc1
GI50 [1]: 1070 nM | Mean graph mid point [2]: 1 | DNA cleavage [4]: Activity similar to parent compound 1 | GI50 (HOP-62): 410 nM | GI50 (SN12C): 2000 nM | GI50 (HCT-116): 1580 nM | GI50 (OVCAR-3): 1780 nM | GI50 (DU-145): 410 nM | GI50 (UACC-62): 6920 nM | GI50 (MDA-MB-435): 1450 nM

N=C(N)NCCCn1c2c(c3ccccc3c1=O)C(=O)c1ccccc1-2.O=C(O)C(F)(F)F
GI50 [1]: 370 nM | Mean graph mid point [2]: 9.77 | DNA cleavage [6]: Greater activity than compound 1 | GI50 (HOP-62): 690 nM | GI50 (SN12C): 230 nM | GI50 (HCT-116): 22400 nM | GI50 (OVCAR-3): 18200 nM | GI50 (DU-145): 7590 nM | GI50 (UACC-62): 11000 nM | GI50 (MDA-MB-435): 25700 nM

CC[C@@]1(O)C(=O)OCc2c1cc1n(c2=O)Cc2cc3ccccc3nc2-1 [CAMPTOTHECIN]
GI50 [1]: 10 nM | Mean graph mid point [2]: 0.04 | DNA cleavage [6]: Active

O=C1c2ccccc2-c2c1c1ccccc1c(=O)n2CCCO
GI50 [1]: 52500 nM | DNA cleavage [4]: Activity similar to parent compound 1

CCn1c2c(c3ccccc3c1=O)C(=O)c1cc3c(cc1-2)OCO3
GI50 [1]: 40700 nM | Mean graph mid point [2]: 51.3 | DNA cleavage [5]: greater activity than compound 1 | GI50 (HOP-62): 36300 nM | GI50 (SN12C): > 100000 nM | GI50 (HCT-116): 95500 nM | GI50 (OVCAR-3): 89100 nM | GI50 (DU-145): > 100000 nM | GI50 (UACC-62): 20000 nM | GI50 (MDA-MB-435): > 100000 nM

Cl.NCCCn1c2c(c3ccccc3c1=O)C(=O)c1ccccc1-2
GI50 [1]: 250 nM | Mean graph mid point [2]: 0.32 | DNA cleavage [5]: greater activity than compound 1 | GI50 (HOP-62): 200 nM | GI50 (SN12C): 160 nM | GI50 (HCT-116): 180 nM | GI50 (OVCAR-3): 1380 nM | GI50 (DU-145): 220 nM | GI50 (UACC-62): 260 nM | GI50 (MDA-MB-435): 780 nM

O=C1c2ccccc2-c2c1c1ccccc1c(=O)n2CCN1CCOCC1
GI50 [1]: 85100 nM | Mean graph mid point [2]: 67.6 | DNA cleavage [6]: Greater activity than compound 1 | GI50 (HOP-62): > 100000 nM | GI50 (SN12C): 93300 nM | GI50 (HCT-116): 36300 nM | GI50 (OVCAR-3): 81300 nM | GI50 (DU-145): > 100000 nM | GI50 (UACC-62): 29500 nM | GI50 (MDA-MB-435): > 100000 nM

O=C1c2cc3c(cc2-c2c1c1ccccc1c(=O)n2CCCBr)OCO3
GI50 [1]: 370 nM | Mean graph mid point [2]: 9.77 | DNA cleavage [3]: Weak activity | GI50 (SN12C): 230 nM | GI50 (HCT-116): 22400 nM | GI50 (OVCAR-3): 18200 nM | GI50 (DU-145): 7590 nM | GI50 (MDA-MB-435): 25700 nM

COc1cc2c3c(n(CCN)c(=O)c2cc1OC)-c1cc2c(cc1C3=O)OCO2.Cl
GI50 [1]: 1300 nM | Mean graph mid point [2]: 0.34 | DNA cleavage [6]: Greater activity than compound 1 | GI50 (HOP-62): 580 nM | GI50 (SN12C): 360 nM | GI50 (HCT-116): 68 nM | GI50 (OVCAR-3): 860 nM | GI50 (DU-145): 400 nM | GI50 (UACC-62): 140 nM | GI50 (MDA-MB-435): 1040 nM

O=C1c2ccccc2-c2c1c1ccccc1c(=O)n2CCO
GI50 [1]: 12200 nM | DNA cleavage [4]: Activity similar to parent compound 1

COc1cc2c3c(n(CCCN(C)C)c(=O)c2cc1OC)-c1cc2c(cc1C3=O)OCO2
GI50 [1]: 190 nM | Mean graph mid point [2]: 0.35 | DNA cleavage [6]: Greater activity than compound 1 | GI50 (HOP-62): 18 nM | GI50 (SN12C): 900 nM | GI50 (HCT-116): 120 nM | GI50 (OVCAR-3): 1400 nM | GI50 (DU-145): 140 nM | GI50 (UACC-62): 540 nM | GI50 (MDA-MB-435): 650 nM

Cl.NCCn1c2c(c3ccccc3c1=O)C(=O)c1ccccc1-2
GI50 [1]: 210 nM | Mean graph mid point [2]: 0.53 | DNA cleavage [5]: greater activity than compound 1 | GI50 (HOP-62): 620 nM | GI50 (SN12C): 490 nM | GI50 (HCT-116): 270 nM | GI50 (OVCAR-3): 710 nM | GI50 (DU-145): 760 nM | GI50 (UACC-62): 920 nM | GI50 (MDA-MB-435): 920 nM

COc1cc2c3c(n(CCCNCCO)c(=O)c2cc1OC)-c1cc2c(cc1C3=O)OCO2.Cl
GI50 [1]: 40 nM | Mean graph mid point [2]: 0.11 | DNA cleavage [6]: Greater activity than compound 1 | GI50 (SN12C): > 10 nM | GI50 (OVCAR-3): 350 nM | GI50 (DU-145): > 10 nM

CN(C)CCCn1c2c(c3ccccc3c1=O)C(=O)c1ccccc1-2
Mean graph mid point [2]: 1.86 | DNA cleavage [5]: greater activity than compound 1 | GI50 (HOP-62): 1740 nM | GI50 (SN12C): 910 nM | GI50 (HCT-116): 580 nM | GI50 (OVCAR-3): 1700 nM | GI50 (DU-145): 1320 nM | GI50 (UACC-62): 510 nM | GI50 (MDA-MB-435): 2820 nM
